Reference: ChEMBL document CHEMBL5674865, “BRD4 associates with p53 in DNMT3A-mutated leukemia cells and is implicated in apoptosis by the bromodomain inhibitor JQ1” (Cancer Med, 2013)
The source made the active and inactive calls. No cut-off for these calls is given here.

How the values were obtained:
OCI-AML-3 [1] = experiment: Antiproliferative activity against human OCI-AML-3 cells harbouring DNMT3A-R882C and NPM1c mutants co-expressing wild-type p53 at 1 to 5 uM assessed as decrease in cell viability after 72 hrs by WST-1 assay; assay type: functional, cell-based; conditions: dose 1-5 µM
Method in brief: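 OCI-AML3 cells (DNMT3A-R882, NPM1c, p53 wild-type) in RPMI 1640 with 10% FCS, L-glutamine, penicillin and streptomycin. Cells plated at 2 × 10^4 per well and exposed for 72 h; DMSO stocks diluted in PBS. WST-1 added and absorbance read at 450 nm 2–4 h later. Viability taken relative to untreated cells (100%). Three experiments in triplicate, mean ± SEM.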

OCI-AML-3 [2] = experiment: Antiproliferative activity against human OCI-AML-3 cells harbouring DNMT3A-R882C and NPM1c mutants co-expressing wild-type p53 at 0.125 to 0.25 uM assessed as decrease in cell viability in combination of 1 to 5 uM nutlin-3 after 72 hrs by WST-1 assay; assay type: functional, cell-based; conditions: dose 0.125-0.25 µM
Method in brief: (§1)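 WST-1 viability of OCI-AML3 combinations. 20,000 cells per well treated with 0.25 µmol/L JQ1 plus the partner compound (Nutlin-3 0–2 µmol/L or 1–5 µmol/L; TSA 20 nmol/L; vorinostat 0.625 µmol/L; sodium butyrate 0.5 mmol/L; daunorubicin 0–50 nmol/L), applied together for 72 h. Read at 450 nm and expressed as % of untreated. Three experiments run in triplicate.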

OCI-AML-3 [3] = experiment: Antiproliferative activity against human OCI-AML-3 cells harbouring DNMT3A-R882C and NPM1c mutants co-expressing wild-type p53 assessed as decrease in cell viability after 96 hrs by WST-1 assay; assay type: functional, cell-based
Method in brief: (§2)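 WST-1 viability assay. 2 × 10^4 cells per well with compound, incubated for the indicated times, read at 450 nm 2–4 h after WST-1 addition. Viability is given as % of untreated cells by optical density. Compounds are dissolved in DMSO and diluted in PBS.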

K562 [4] = experiment: Antiproliferative activity against human K562 cells assessed as decrease in cell viability after 96 hrs by WST-1 assay; assay type: functional, cell-based; method in brief: as §2
Raji [5] = experiment: Antiproliferative activity against human Raji cells assessed as decrease in cell viability after 96 hrs by WST-1 assay; assay type: functional, cell-based; method in brief: as §2
OCI-AML-3 [6] = experiment: Antiproliferative activity against human OCI-AML-3 cells harbouring DNMT3A-R882C and NPM1c mutants co-expressing wild-type p53 at 0.25 uM assessed as decrease in cell viability in combination of 20 nM trichostatin A after 72 hrs by WST-1 assay; assay type: functional, cell-based; method in brief: as §1
OCI-AML-3 [7] = experiment: Antiproliferative activity against human OCI-AML-3 cells harbouring DNMT3A-R882C and NPM1c mutants co-expressing wild-type p53 at 0.25 uM assessed as decrease in cell viability after 96 hrs by trypan blue assay; assay type: functional, cell-based
Method in brief: (§3)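 OCI-AML3 growth curves. 80,000 cells per well in medium with or without 0.25 µmol/L JQ1. Viable cells counted by trypan blue exclusion every 24 h up to 96 h.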

OCI-AML-3 [8] = experiment: Induction of apoptosis in human OCI-AML-3 cells harbouring DNMT3A-R882C and NPM1c mutants co-expressing wild-type p53 at 0.25 uM assessed as activation of caspase 3/7 measured in combination of 20 nM trichostatin A after 24 hrs by Caspase-Glo 3/7 assay; assay type: functional, cell-based
Method in brief: (§4)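 Caspase-Glo 3/7 luminescence assay. OCI-AML3, Raji or K562 cells plated at 20,000 per well and treated with 0.25 µmol/L JQ1, with or without 20 nmol/L TSA. Luminescence read at 2, 4 or 24 h.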

OCI-AML-3 [9] = experiment: Induction of apoptosis in human OCI-AML-3 cells harbouring DNMT3A-R882C and NPM1c mutants co-expressing wild-type p53 at 0.25 uM assessed as activation of caspase 3/7 measured after 24 hrs by Caspase-Glo 3/7 assay; assay type: functional, cell-based; method in brief: as §4
K562 [10] = experiment: Induction of apoptosis in human K562 cells at 0.25 uM assessed as activation of caspase 3/7 measured after 24 hrs by Caspase-Glo 3/7 assay; assay type: functional, cell-based; method in brief: as §4
Raji [11] = experiment: Induction of apoptosis in human Raji cells at 0.25 uM assessed as activation of caspase 3/7 measured after 24 hrs by Caspase-Glo 3/7 assay; assay type: functional, cell-based; method in brief: as §4
OCI-AML-3 [12] = experiment: Antiproliferative activity against human OCI-AML-3 cells harbouring DNMT3A-R882C and NPM1c mutants co-expressing wild-type p53 at 0.25 uM assessed as decrease in cell viability in combination of 0.5 mM sodium butyrate after 72 hrs by WST-1 assay; assay type: functional, cell-based; method in brief: as §1
OCI-AML-3 [13] = experiment: Induction of DNA damage in human OCI-AML-3 cells harbouring DNMT3A-R882C and NPM1c mutants co-expressing wild-type p53 at 0.25 uM assessed as increase in 53BP1 foci incubated for 24 hrs by immunolabeling method; assay type: functional, cell-based
Method in brief: (§5)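 OCI-AML3 cells treated 24 h with 0.25 µmol/L JQ1, alone or with 10 µmol/L KU60019, […] caffeine or 1 µmol/L NU7026 added together. Cells cytospun, fixed in 4% paraformaldehyde and permeabilized with 0.2% Triton X-100. Stained with anti-γH2AX (1:500) and anti-53BP1 (1:1000) for 1 h at RT, then fluorescent secondaries and DAPI. Pan-nuclear γH2AX cells and 53BP1 foci scored by microscopy. Three experiments.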

OCI-AML-3 [14] = experiment: Induction of apoptosis in human OCI-AML-3 cells harbouring DNMT3A-R882C and NPM1c mutants co-expressing wild-type p53 at 0.25 uM measured after 24 hrs by Annexin V/PI staining based flow cytometry method; assay type: functional, cell-based
Method in brief: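 OCI-AML3 cells treated for 24 h with 0.25 µmol/L JQ1, Nutlin-3 or both. Stained with annexin V and propidium iodide and analyzed by flow cytometry. Quadrant analysis of apoptotic populations.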

OCI-AML-3 [15] = experiment: Induction of DNA damage in human OCI-AML-3 cells harbouring DNMT3A-R882C and NPM1c mutants co-expressing wild-type p53 at 0.25 uM assessed as induction of gammaH2AX incubated for 24 hrs in combination with […] by immunolabeling method; assay type: functional, cell-based; method in brief: as §5
OCI-AML-3 [16] = experiment: Induction of apoptosis in human OCI-AML-3 cells harbouring DNMT3A-R882C and NPM1c mutants co-expressing wild-type p53 at 0.25 uM assessed as activation of caspase 8 measured after 24 hrs by Caspase-Glo 8 assay; assay type: functional, cell-based
Method in brief: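 Caspase-Glo 8 luminescence assay. OCI-AML3 cells plated at 20,000 per well and treated with 0.25 µmol/L JQ1 for 24 h. BI-2536 at 1 µmol/L used as positive control.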

OCI-AML-3 [17] = experiment: Antiproliferative activity against human OCI-AML-3 cells harbouring DNMT3A-R882C and NPM1c mutants co-expressing wild-type p53 at 0.25 uM assessed as cell death after 96 hrs by trypan blue assay; assay type: functional, cell-based; method in brief: as §3
OCI-AML-3 [18] = experiment: Induction of apoptosis in human OCI-AML-3 cells harbouring DNMT3A-R882C and NPM1c mutants co-expressing wild-type p53 at 0.25 uM assessed as activation of caspase 3/7 measured at 4 hrs by Caspase-Glo 3/7 assay; assay type: functional, cell-based; method in brief: as §4
OCI-AML-3 [19] = experiment: Antiproliferative activity against human OCI-AML-3 cells harbouring DNMT3A-R882C and NPM1c mutants co-expressing wild-type p53 at 1 uM assessed as decrease in cell viability after 96 hrs by WST-1 assay; assay type: functional, cell-based; method in brief: as §2
OCI-AML-3 [20] = experiment: Induction of DNA damage in human OCI-AML-3 cells harbouring DNMT3A-R882C and NPM1c mutants co-expressing wild-type p53 at 0.25 uM assessed as increase in pyknotic nuclei incubated for 48 hrs by DAPI staining method; assay type: functional
Method in brief: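 OCI-AML3 cells treated with 0.25 µmol/L JQ1 for 48 h, cytospun and fixed. DAPI-stained nuclei examined by fluorescence microscopy and the percentage of pyknotic nuclei scored.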

OCI-AML-3 [21] = experiment: Antiproliferative activity against human OCI-AML-3 cells harbouring DNMT3A-R882C and NPM1c mutants co-expressing wild-type p53 at 0.25 uM assessed as decrease in cell viability in combination of 0.625 uM vorinostat after 72 hrs by WST-1 assay; assay type: functional, cell-based; method in brief: as §1
OCI-AML-3 [22] = experiment: Induction of DNA damage in human OCI-AML-3 cells harbouring DNMT3A-R882C and NPM1c mutants co-expressing wild-type p53 at 0.25 uM assessed as increase in PCNA labelling for 48 hrs by DAPI staining method; assay type: functional, cell-based
OCI-AML-3 [23] = experiment: Induction of DNA damage in human OCI-AML-3 cells harbouring DNMT3A-R882C and NPM1c mutants co-expressing wild-type p53 at 0.25 uM assessed as increase in pan-nuclear gammaH2AX foci incubated for 24 hrs by immunolabeling method; assay type: functional, cell-based; method in brief: as §5
OCI-AML-3 [24] = experiment: Antiproliferative activity against human OCI-AML-3 cells harbouring DNMT3A-R882C and NPM1c mutants co-expressing wild-type p53 at 0.25 uM assessed as decrease in cell viability in combination of 5 to 50 nM daunorubicin after 72 hrs by WST-1 assay; assay type: functional, cell-based; method in brief: as §1
OCI-AML-3 [25] = experiment: Induction of apoptosis in human OCI-AML-3 cells harbouring DNMT3A-R882C and NPM1c mutants co-expressing wild-type p53 at 0.25 uM assessed as activation of caspase 3/7 measured at 2 hrs by Caspase-Glo 3/7 assay; assay type: functional, cell-based; method in brief: as §4
OCI-AML-3 [26] = experiment: Induction of DNA damage in human OCI-AML-3 cells harbouring DNMT3A-R882C and NPM1c mutants co-expressing wild-type p53 at 0.25 uM assessed as induction of gammaH2AX incubated for 24 hrs in combination with 1 uM NU7026 by immunolabeling method; assay type: functional, cell-based; method in brief: as §5
OCI-AML-3 [27] = experiment: Induction of apoptosis in human OCI-AML-3 cells harbouring DNMT3A-R882C and NPM1c mutants co-expressing wild-type p53 at 1 uM assessed as activation of caspase 8 measured after 24 hrs by Caspase-Glo 8 assay; assay type: functional, cell-based
Method in brief: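 OCI-AML3 cells plated at 20,000 per well and treated for 24 h. Caspase 8 activation read as luminescent signal with the Caspase-Glo 8 kit; 1 µmol/L is the positive-control level used. Mean of at least three independent experiments ± SEM; Student's t-test, P < 0.05.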

OCI-AML-3 [28] = experiment: Induction of DNA damage in human OCI-AML-3 cells harbouring DNMT3A-R882C and NPM1c mutants co-expressing wild-type p53 at 0.25 uM assessed as induction of gammaH2AX incubated for 24 hrs in combination with 10 uM KU60019 by immunolabeling method; assay type: functional, cell-based; method in brief: as §5

COc1ccc(C2=NC(c3ccc(Cl)cc3)C(c3ccc(Cl)cc3)N2C(=O)N2CCNC(=O)C2)c(OC(C)C)c1 (stereo unspecified)
Activity (OCI-AML-3 [1]): inactive

COc1ccc(C2=NC(c3ccc(Cl)cc3)C(c3ccc(Cl)cc3)N2C(=O)N2CCNC(=O)C2)c(OC(C)C)c1.Cc1sc2c(c1C)C(c1ccc(Cl)cc1)=N[C@@H](CC(=O)OC(C)(C)C)c1nnc(C)n1-2 (stereo unspecified)
Activity (OCI-AML-3 [2]): Active

Cc1sc2c(c1C)C(c1ccc(Cl)cc1)=N[C@H](CC(=O)OC(C)(C)C)c1nnc(C)n1-2
Activity (OCI-AML-3 [3]; dose 1.0 µM): inactive | Activity (K562 [4]): inactive | Activity (Raji [5]): inactive

Cc1sc2c(c1C)C(c1ccc(Cl)cc1)=N[C@@H](CC(=O)OC(C)(C)C)c1nnc(C)n1-2
Activity (OCI-AML-3 [6]): Active | Activity (OCI-AML-3 [7]): Active | Activity (OCI-AML-3 [8]): Active | Activity (OCI-AML-3 [9]): Active | Activity (K562 [10]): inactive | Activity (Raji [11]): Active | Activity (OCI-AML-3 [12]): Active | Activity (OCI-AML-3 [13]): Active | Activity (OCI-AML-3 [14]): Active | Activity (OCI-AML-3 [15]): inactive | Activity (OCI-AML-3 [16]): inactive | Activity (OCI-AML-3 [17]): Active | Activity (OCI-AML-3 [18]): inactive | Activity (OCI-AML-3 [19]): Active | Activity (OCI-AML-3 [20]): 3.2% | Activity (OCI-AML-3 [21]): Active | Activity (OCI-AML-3 [22]): Active | IC50 (OCI-AML-3 [3]; OCI-AML-3, 96 h): ~500 nM | IC50 (K562 [4]; K562, 96 h): > 2000 nM | IC50 (Raji [5]): ~1000 nM | Activity (OCI-AML-3 [23]): inactive | Activity (OCI-AML-3 [24]): Active | Activity (OCI-AML-3 [25]): inactive | Activity (OCI-AML-3 [26]): inactive

CC[C@@H]1C(=O)N(C)c2cnc(Nc3ccc(C(=O)NC4CCN(C)CC4)cc3OC)nc2N1C1CCCC1
Activity (OCI-AML-3 [27]): Active

C[C@@H]1CN(CC(=O)Nc2ccc3c(c2)Cc2cccc(-c4cc(=O)cc(N5CCOCC5)o4)c2S3)C[C@H](C)O1.Cc1sc2c(c1C)C(c1ccc(Cl)cc1)=N[C@@H](CC(=O)OC(C)(C)C)c1nnc(C)n1-2
Activity (OCI-AML-3 [28]): inactive
